An excerpt weighted towards active compounds, which were near 3.1% of everything screened.
OX1R antag-1: OX1R (HCRTR1) antagonists, primary screen, fluorescence, CHO/OX1R cells, Fluo-8 calcium, orexin A | Fluo-8 calcium fluorescence | Orexin/Hypocretin receptor type 1 (Homo sapiens), O43613 | actives 0.43% (n = 330,000) | AID 434989, 2010 | inhibition, % at 5 µM;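 active = inhibition above its plate's threshold, mean inhibition of all tested compounds on the plate plus 3 SD, cut at about 37% in these data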;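 note: 0% = orexin A challenge wells and 100% = SB-334867-A antagonist wells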
Target sequence (O43613 whole entry, looked up): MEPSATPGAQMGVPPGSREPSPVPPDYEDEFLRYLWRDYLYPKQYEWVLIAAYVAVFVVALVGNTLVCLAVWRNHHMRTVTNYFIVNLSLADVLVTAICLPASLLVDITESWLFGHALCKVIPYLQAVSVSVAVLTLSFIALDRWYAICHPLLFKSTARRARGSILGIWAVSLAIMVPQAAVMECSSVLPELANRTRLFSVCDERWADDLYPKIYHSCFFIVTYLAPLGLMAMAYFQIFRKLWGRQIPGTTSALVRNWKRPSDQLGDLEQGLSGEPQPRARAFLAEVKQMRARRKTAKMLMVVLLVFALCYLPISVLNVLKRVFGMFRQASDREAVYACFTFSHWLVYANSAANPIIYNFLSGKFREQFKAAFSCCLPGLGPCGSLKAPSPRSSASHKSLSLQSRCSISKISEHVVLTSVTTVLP
OX1R antag-2: antagonists of human orexin 1 receptor (OX1R); Orexin/Hypocretin receptor type 1 (Homo sapiens), O43613; OX1R-expressing cells, FRET antagonist read-out; inhibition, % at 6.6 µM; actives 1.8% (n = 330,000); AID 485270, 2010; in the data active = inhibition mostly above about 38%, no sharp cut-off; inactive = mostly below about 40%;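 note: 0% = agonist challenge alone and 100% = reference antagonist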
GalR3 antagonist: GalR3 antagonists in HEK293 cells, primary screen, cell-based, fluorescence readout. Galanin receptor type 3 (Homo sapiens), O60755. HEK293 GalR3-CNG cAMP membrane potential fluorescence; galR3 body fused to GalR1 C-terminus. inhibition, % at 3 µM. actives 0.44% (n = 360,000). AID 651719, 2012;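 active = inhibition above the screen-wide average plus 3 SD, cut at about 13% in these data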;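 note: forskolin and galanin both at EC90 stimulate the cells; cAMP rise reported by CNG channel membrane potential dye signal; 0% = forskolin plus galanin with DMSO and 100% = forskolin alone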
GPR7 antag: GPR7 receptor antagonists, primary screen, cell-based, fluorescence, single concentration. Neuropeptides B/W receptor type 1 (Homo sapiens), P48145. GPR7-expressing cells, fluorescence antagonist assay. inhibition, % at 4.4 µM. actives 1.1% (n = 290,000). AID 1861, 2009; in the data active = inhibition above about 16%, passing the limit was not always enough;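 note: cells stimulated with the agonist NPW; 0% = agonist with vehicle and 100% = vehicle without agonist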
CHO parental Ca: ATP-evoked calcium signal inhibitors, parental CHO, primary screen, counter-screen for OX1R antagonist project, cell-based, fluorescence, Fluo-8 calcium dye. parental CHO-K1, ATP-induced calcium, Fluo-8 fluorescence. inhibition, % at 5.6 µM. actives 0.63% (n = 330,000). AID 463079, 2010;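 active = inhibition above that plate's mean sample inhibition plus 3 SD, cut at about 26% in these data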;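 note: 0% = ATP-challenged DMSO wells and 100% = DMSO wells without ATP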
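Test system: untransfected parental CHO cell line. Compound: one dose, 5.6 µM nominal. Detection: intracellular calcium via Fluo-8 no-wash fluorescent dye. Measure: % inhibition. Benchmarks: ATP-challenged DMSO wells low, unchallenged DMSO wells high.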
Numbers without * were called inactive; . = no result given.

SMILES	OX1R antag-1	OX1R antag-2	GalR3 antagonist	GPR7 antag	CHO parental Ca
CC12CCC(O)CC1CCC1C2CCC2(C)C(C3=CC(=O)OC3)C(O)CC12O (centres undefined)	.	.	12.4	.	.
CCCCCn1c(=O)c(C(=O)Nc2ccccc2S(N)(=O)=O)c(O)c2ccccc21	-24.8	35.0	-3.7	-3.0	-25.3
CN1CCN(c2ccc([N+](=O)[O-])c(Sc3ccccn3)c2)CC1	-15.0	30.7	-6.1	-4.0	-9.7
CNc1ccc2oc(C[C@H]3O[C@@]4(CC[C@H]3C)O[C@H]([C@H](C)C(=O)c3ccc[nH]3)[C@H](C)C[C@H]4C)nc2c1C(=O)O	67.4*	20.4	-5.6	.	59.1*
O=[N+]([O-])c1ccc(O)c([N+](=O)[O-])c1	2.9	68.9*	.	.	-1.7
Fc1ccc(C2=CCN(C(c3cccs3)c3nnnn3CCc3ccccc3)CC2)cc1 (centres undefined)	-13.1	17.6	-6.5	-4.2	-14.8
CC(=O)N1CCN(c2ccc([N+](=O)[O-])cc2C=C2C(=O)NC(=O)NC2=O)CC1	0.6	63.6*	-2.7	-7.2	-4.0
CCOC(=O)[C@]12Cc3ccccc3[C@H]1N(Cc1ccccc1)C(=O)c1cc(F)c(F)cc12	.	.	-4.1	.	.
CN1/C(=C\C=C2C(=O)NC(=O)NC2=O)C(C)(C)c2ccccc21	35.4	112.3*	-7.1	6.0	41.2*
CCCCn1nnnc1C(c1ccccc1)N1CCC2(CC1)C(=O)NCN2c1ccccc1 (centres undefined)	.	.	-6.7	.	.
CC(C)(O)C(=O)Nc1ccc([N+](=O)[O-])c(C(F)(F)F)c1	3.7	8.5	0.5	.	-2.5
CCC(C)(C)n1nnnc1C(c1cccs1)N1CC=C(c2ccc(F)cc2)CC1 (centres undefined)	-1.8	19.9	-11.6	-5.3	45.7*
NC(=O)c1ccc(N=Nc2c(O)[nH]c(=O)[nH]c2=O)cc1	-3.4	25.6	.	-9.4	-9.6
O=c1[nH]c2ccccc2n1C1CCN(C(c2cc3ccccc3o2)c2nnnn2-c2ccc3c(c2)OCCO3)CC1 (centres undefined)	.	.	-0.9	.	.
Cc1ccc(C[n+]2c(-c3ccc(C)cc3)cc(-c3ccc(C)cc3)cc2-c2ccc(C)cc2)cc1	96.5*	-5.4	.	.	98.3*
[O-]c1ccccc1-[n+]1c(-c2ccccc2)cc(-c2ccccc2)cc1-c1ccccc1	44.6	16.2	-4.4	.	47.9*
CN1C(=O)C(c2ccc([N+](=O)[O-])cc2[N+](=O)[O-])C(=O)N(C)C1=O	-13.2	43.9*	-8.7	11.9	-1.3
O=C(O)CC1OCC=C2CN3CCC45C6=CC(=O)C(=O)C([N+](=O)[O-])=C6NC4C1C2CC35 (centres undefined)	-16.7	38.4*	.	-8.2	6.3
CCNc1cc(N2CCN(C)CC2)ccc1[N+](=O)[O-]	-14.8	50.6*	-3.0	-1.7	-12.2
Cc1ccc(C(=O)N[C@@H](C)CN2C3=NC[C@@H](Cc4ccccc4)N3C[C@H]2Cc2ccc(O)cc2)cc1Br	-2.7	6.0	-4.7	16.7	-11.1
CN1CCN(c2ccc([N+](=O)[O-])c(Sc3nncn3C)c2)CC1	-1.7	45.1	-1.7	-14.9	-2.6
CCN(CC)C(=O)c1ccc(NC(=O)c2ccc(-n3cncn3)c([N+](=O)[O-])c2)cc1	-15.2	63.9*	-4.4	.	-5.0
CCN(CC)S(=O)(=O)c1ccc(C)c(NCC(=O)Nc2ccc(C#N)c(Cl)c2)c1	33.1	16.7	-11.1	4.5	56.4*
Oc1ccccc1-[n+]1c(-c2ccccc2)cc(-c2ccccc2)cc1-c1ccccc1	-23.1	8.7	-6.8	.	-7.7
COC1C(O)C(C)OC(OC2CCC3(C)C(CCC4C3C(O)CC3(C)C(C5=CC(=O)OC5)CCC43O)C2)C1O (centres undefined)	.	.	27.7*	.	.
SMILES	OX1R antag-1	OX1R antag-2	GalR3 antagonist	GPR7 antag	CHO parental Ca
Cn1c(O)c(/C=C2/C=CC=N2)c(=O)[nH]c1=O	3.5	49.6*	2.7	-10.5	-14.3
COc1cc2c(cc1OC)CN(c1ccc([N+](=O)[O-])c(C(F)(F)F)c1)CC2	-7.2	47.7*	-2.1	4.9	30.4
CCN1CCN(c2ccc([N+](=O)[O-])cc2C=C2C(=O)NC(=O)NC2=O)CC1	0.5	45.7	-4.2	-1.6	-5.0
CN1CC[C@@]2(C)c3cc(O)ccc3N(C)C2O1 (some centres undefined)	2.9	59.6*	.	.	-2.2
CCOC(=O)c1cc2c(cn1)[nH]c1ccccc12	8.3	64.2*	0.0	-6.2	-3.6
O=C(NC(=C(Cl)Cl)P(=O)(c1ccccc1)c1ccccc1)c1ccccc1	-4.0	69.0*	-4.4	-8.5	-18.3
O=C(/C=C/c1ccccc1)N1Cc2ccccc2-n2nncc2C1	.	.	-5.5	.	.
CC(=O)C1(c2ccccc2)CCNCC1	-10.6	10.1	-4.0	14.5*	-10.9
CCNCCNc1ccc([N+](=O)[O-])c2cccnc12	-15.6	41.8*	-2.2	-4.2	-14.6
COC(=O)C1=C(c2ccc(OCc3ccccc3)cc2)C[C@@H]2CC[C@H]1N2C(=O)NCc1ccc2c(c1)OCO2	.	.	-3.9	.	.
COC(=O)CC1(CC(=O)OC)C(=O)N(c2ccccc2)C(=O)N(c2ccccc2)C1=O	-11.0	11.0	-9.4	-8.8	-11.9
C[C@@H]1O[C@@H](O[C@H]2C[C@@H](O)[C@]3(CO)[C@@H]4C(CC[C@]3(O)C2)[C@@]2(O)CC[C@H](C3COC(=O)C3)[C@@]2(C)C[C@H]4O)[C@H](O)[C@H](O)[C@H]1O (some centres undefined)	-3.7	4.6	15.9*	.	-5.8
O=[N+]([O-])c1cc(Cl)c(Cl)cc1Cl	-4.7	1.8	0.7	.	-5.9
CC1(C)C[C@H]2C=C(C=O)[C@]3(C=O)C[C@]3(C)[C@H]2C1	39.6*	6.4	-5.0	3.7	69.0*
COC(=O)C1=C(c2ccc(OC)c(OC)c2)C[C@@H]2CC[C@H]1N2C(=O)NCc1cc(C)oc1C(F)(F)F	-39.0	11.9	-1.8	.	-16.4
CCOC(=O)c1ccccc1N	-9.2	9.3	-5.4	.	-6.8

Screening data as filed in PubChem BioAssay.
